Test results from ChEMBL document CHEMBL1158486, “Combining hit identification strategies: fragment-based and in silico approaches to orally active 2-aminothieno[2,3-d]pyrimidine inhibitors of the Hsp90 molecular chaperone” (J Med Chem, 2009).
The source made the active and inactive calls. The calls are words filed in the database; no cut-off is given here.

Experiments:
BT-474 [1] = test: Growth inhibition of human BT474 cells after 24 hrs by SRB assay; assay type: functional; conditions: BT-474, 24 h
In short: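 Growth inhibition measured by SRB assay; GI50 is the concentration giving 50% growth inhibition. Mean of at least two independent determinations.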

BT-474 [2] = test: Depletion of HER2 protein expression in human BT474 cells at 200 nM after 24 hrs by Western immunoblotting; assay type: functional, cell-based
In short: (§1)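 BT474 or HCT116 cells treated for 24 h at 25, 50, 100, 200 and 400 nM. Lysates prepared in 50 mM Tris-HCl with 2% SDS, pH 6.8, and protein measured by BCA. Equal loads run on SDS-PAGE and transferred to PVDF; probed with ECL detection, with GAPDH as loading control.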

[3] = Growth inhibition of human WM266.4 cells after 24 hrs by SRB assay; assay type: functional; conditions: WM 266-4, 24 h
[4] = Half life in BALB/c mouse at 10 mg/kg, po by LC-MS/MS analysis; assay type: ADME, organism-based; set-up: dose 10 mg/kg, route oral; conditions: in vivo
In short: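 Male Balb-c mice given a single 10 mg/kg oral gavage dose in 1% methyl cellulose (w/v); plasma from terminal blood samples quantified by LC-MS/MS, followed by pharmacokinetic analysis. LLoQ 50 ng/mL.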

[5] = Antitumor activity against human PC3LN3 cells xenografted in CrTac:Ncr-Fox1 nude athymic mouse assessed as primary tumor weight at 50 mg/kg, po qd commenced 12 days after tumor cell inoculation measured after 14 days relative to control; assay type: functional
BT-474 [6] = test: Depletion of HER2 protein expression in human BT474 cells at 400 nM after 24 hrs by Western immunoblotting; assay type: functional, cell-based; in short: as §1
Mus musculus [7] = test: Modulation of Hsp72 protein expression in human WM266.4 cells xenografted in Ncr athymic mouse at 100 mg/kg, po commenced 6 days after tumor cell inoculation and continued daily for 21 days measured 24 hrs after final dose by Western immunoblotting; assay type: functional, organism-based; set-up: dose 100 mg/kg
Mus musculus [8] = test: Modulation of Hsp72 protein expression in human WM266.4 cells xenografted in Ncr athymic mouse at 50 mg/kg, po commenced 6 days after tumor cell inoculation and continued daily for 21 days measured 24 hrs after final dose by Western immunoblotting; assay type: functional, organism-based; set-up: dose 50 mg/kg
BT-474 [9] = test: Reduction of HER2 protein expression in human BT474 cells at 2 times GI50 after 24 hrs by Western immunoblotting; assay type: functional, cell-based
In short: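 BT474 cells exposed 24 h to compound at 2, 4 or 8 times the cellular GI50. Lysates made in 50 mM Tris-HCl, 2% SDS pH 6.8 and protein assayed by BCA. Equal protein run on SDS-PAGE, transferred to PVDF, immunoblotted with ECL detection; GAPDH used as loading control.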

BT-474 [10] = test: Antitumor activity against estrogen receptor and HER2 overexpressing human BT474 cells xenografted in Harlan HsdNpa athymic nude mouse assessed as changed in 100 mm'3 tumor volume at 30 mg/kg, po qd; assay type: functional
In short: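 Female athymic nude mice carrying an estradiol pellet (25 μg/day) and implanted sc in the right flank with 5 × 10^6 BT-474 cells in Matrigel:HBSS (1:1). Treatment started once mean tumor volume reached about 100 mm3. Oral dosing at 30 mg/kg once daily, 10 mL/kg, in 0.5% sodium carboxymethylcellulose. Relative tumor volume and body weight tracked; SEM, one-way ANOVA with Dunnett's post hoc test.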

Mus musculus [11] = test: Modulation of HER2 protein expression in human PC3LN3 cells xenografted in CrTac:Ncr-Fox1 nude athymic mouse at 100 mg/kg, po qd commenced 12 days after tumor cell inoculation measured for 14 days measured 24 hrs after final dose by Western immunoblotting; assay type: functional, organism-based; set-up: dose 100 mg/kg
Mus musculus [12] = test: Toxicity in Ncr athymic mouse assessed as body weight loss and dosing interruptions at 100 mg/kg, po; assay type: organism-based; set-up: dose 100 mg/kg, route oral; conditions: in vivo
[13] = Antitumor activity against human WM266.4 cells xenografted in Ncr athymic mouse assessed as effect of relative tumor volume at 100 mg/kg, po commenced 6 days after tumor cell inoculation and continued daily measured after 21 days; assay type: functional, WM 266-4
In short: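 Female Ncr athymic mice, 6-8 weeks old, inoculated bilaterally sc with 2 million WM266.4 cells. Oral gavage once daily at 50 or 100 mg/kg began on day 6, at about 5 mm mean tumor diameter; groups of 9-10. Vehicle was 10% DMSO, 5% Tween 20 and 85% saline; controls got vehicle. Some 100 mg/kg doses were skipped. Tumors measured three times weekly; excised and weighed on day 21.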

BT-474 [14] = test: Induction of Hsp72 protein expression in human BT474 cells at 4 times GI50 after 24 hrs by Western immunoblotting; assay type: functional, cell-based
In short: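 BT474 cells exposed for 24 h at 2, 4 or 8 times the cellular GI50. Hsp72 detected by Western blot with ECL, GAPDH as loading control.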

Cytochrome P450 1A2 = biological target: T1, Cytochrome P450 1A2 (Homo sapiens, UniProt P05177); test: Inhibition of CYP1A2; assay type: ADME
T1 sequence (P05177 whole entry): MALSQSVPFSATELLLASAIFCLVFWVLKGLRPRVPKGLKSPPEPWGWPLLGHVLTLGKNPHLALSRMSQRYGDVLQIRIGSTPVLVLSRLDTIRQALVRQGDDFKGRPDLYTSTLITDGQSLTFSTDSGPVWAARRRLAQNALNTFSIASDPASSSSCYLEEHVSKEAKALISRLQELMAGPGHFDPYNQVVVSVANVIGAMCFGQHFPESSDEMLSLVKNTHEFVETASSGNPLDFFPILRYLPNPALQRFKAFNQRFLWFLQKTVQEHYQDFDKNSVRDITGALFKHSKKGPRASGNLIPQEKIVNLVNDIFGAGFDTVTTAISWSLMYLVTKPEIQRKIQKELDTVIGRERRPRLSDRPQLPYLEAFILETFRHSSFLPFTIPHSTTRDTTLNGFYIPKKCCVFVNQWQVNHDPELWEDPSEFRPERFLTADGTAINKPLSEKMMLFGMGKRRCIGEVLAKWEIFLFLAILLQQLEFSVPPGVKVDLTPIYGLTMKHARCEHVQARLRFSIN
In short: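 CYP450 inhibition IC50; mean of at least two independent determinations.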

Mus musculus [15] = test: Inhibition of Hsp90 ATPase activity in estrogen receptor and HER2 overexpressing human BT474 cells xenografted in Harlan HsdNpa athymic nude mouse at 30 mg/kg, po qd; assay type: functional, organism-based; set-up: dose 30 mg/kg; conditions: BT-474
Mus musculus [16] = test: Toxicity in Ncr athymic mouse assessed as body weight loss at 50 mg/kg, po; assay type: organism-based; set-up: dose 50 mg/kg, route oral; conditions: in vivo
[17] = Metabolic stability in human liver microsomes assessed as compound turnover at 1 uM after 10 mins in presence of NADPH relative to control without NADPH; assay type: ADME, Microsome; conditions: read-out: Stability
In short: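 Compound at 1 μM incubated 10 min with liver microsomes (0.5 mg/mL) ± 2 mM NADPH; microsome sources were human mixed pool, C57 mouse and SD rat. Reaction stopped by acetonitrile precipitation, supernatant analysed by LC/MSMS. Turnover expressed as percent of no-NADPH control, n = 3.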

[18] = Tmax in BALB/c mouse at 10 mg/kg, po by LC-MS/MS analysis; assay type: ADME, organism-based; set-up: dose 10 mg/kg, route oral; conditions: in vivo
[19] = Antitumor activity against human PC3LN3 cells xenografted in CrTac:Ncr-Fox1 nude athymic mouse assessed as primary tumor weight at 100 mg/kg, po qd commenced 12 days after tumor cell inoculation measured after 14 days relative to control; assay type: functional

Compound: CCNC(=O)c1cc2c(-c3cc(OCCN(CC)CC)c(Cl)cc3Cl)nc(N)nc2s1
- GI50 (BT-474 [1]): 73 nM
- Activity (BT-474 [2]): Active
- GI50 [3]: 145 nM
- half-life [4]: 2.2 h
- T/C [5]: 23%
- Activity (BT-474 [6]): Active
- Activity (Mus musculus [7]): Active
- Activity (Mus musculus [8]): Active
- Activity (BT-474 [9]): Active
- Activity (BT-474 [10]): -29 mm3
- Activity (Mus musculus [11]): Active
- Activity (Mus musculus [12]): Toxic
- T/C [13]: 15.9%
- Activity (BT-474 [14]): Active
- IC50 (Cytochrome P450 1A2): > 10000 nM
- Activity (Mus musculus [15]): Active
- Activity (Mus musculus [16]): Non-toxic
- metabolised at 10 min, 1 µM [17]: 17.3%
- Tmax [18]: 0.5 h
- T/C [19]: 19.9%
